The values below come from ChEMBL document CHEMBL4334444, “Studies of Jatrogossone A as a Reactive Oxygen Species Inducer in Cancer Cellular Models” (J Nat Prod, 2019).

The structures appear in SMILES notation. Active and inactive are the calls of the source. No cut-off for these calls is given here.

Series [1] relates to U2OS. Description: Induction of ROS generation in human U2OS cells at 30 uM incubated for 1 hr in presence of NAC by CellROX green reagent based fluorescence assay. In kind it is functional, cell-based. The procedure, abridged: (§1)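 CellROX green assay in MCF-7 or U2OS cells. Cells were exposed to test compound for 1 h at 37 °C alongside 0.5% DMSO (negative control) and menadione 10–30 μM (positive control), with or without NAC (50–500 μM) as scavenger. CellROX was then added at 5 μM final for 30 min. Cells were PBS-washed, fixed in 4% paraformaldehyde for 15 min, and fluorescence read at 535 nm.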

Series [2] concerns B-ALL. Kind of series: Antiproliferative activity against mouse B-ALL cells expressing wild type BCR-ABL assessed as reduction in cell viability at 0.1 to 250 uM by CellTiter-Glo assay. In kind it is functional, cell-based. The essentials: (§2)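 CellTiter-Glo luminescent viability readout. Cells kept at 37 °C under 5% CO2. HMEC primary cells grown in basal medium with growth kit; leukemia lines and murine BCR-ABL (WT, Bax/Bak DKO) cultured per earlier description. Positive controls: staurosporine 25 μM, gambogic acid 10 μM, a toxic quinoline. At least two biological replicates in technical triplicate; luminescence normalized to untreated controls; EC50 computed.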
In general terms: In ATP-based viability assays light output follows the ATP content of the culture.

Series [3] relates to MCF7. Kind of series: Induction of apoptosis in human MCF7 cells assessed as decrease in caspase 3/7 level after 3 to 24 hrs by Western blot analysis. The series is classed as functional, cell-based. The procedure, abridged: (§3)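 Western blot of KOPN-8 and MCF-7 lysates made in RIPA-type buffer (Tris pH 7.5, Triton X-100, deoxycholate, SDS) with protease and phosphatase inhibitors. 30 μg protein per lane was run on 4–12% Bis-Tris SDS-PAGE and transferred to nitrocellulose. Blots were probed for cleaved caspase-7 and PARP-1 and detected with IR-dye secondaries. Menadione served as positive control: 10 μM in KOPN-8, 30 μM in MCF-7. Blots are representative of three independent experiments.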
A general note: A western blot detects proteins with antibodies after separation by electrophoresis.

In series [4] the test system is MCF7. Description: Induction of ROS generation in human MCF7 cells at 30 uM incubated for 1 hr by CellROX green reagent based fluorescence assay. In kind it is functional, cell-based. The procedure, abridged:
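CellROX green ROS assay: cells exposed 1 h at 37 °C (30 μM) with DMSO 0.5% (v/v) negative control, menadione 10 μM positive control, ± NAC (100 μM per figure legend). CellROX green added at 5 μM final, 30 min more; washed, fixed in 4% paraformaldehyde 15 min, fluorescence read at 485 ex/535 em. Mean and SD of at least three experiments; two-way ANOVA.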

The subject of series [5] is U2OS. Kind of series: Induction of mito-phagy in human U2OS cells transfected with mKeima-Red-Mito-7 at 1.25 to 2.5 uM incubated for 8 hrs by confocal scanning microscopic method. In kind it is functional, cell-based. The procedure, abridged: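 U2OS stably expressing mKeima-Red-Mito-7 (G418 250 μg/mL selection, flow-sorted) were plated at 40 000 cells per well and incubated overnight. Cells were treated 8 h at 37 °C; DMSO 0.5% served as negative control. Live cells were imaged by confocal microscopy at 60×. Mitophagy was scored as the ratio of mitophagy-event fluorescence to cytoplasmic mitochondrial fluorescence. Values are mean and SD of at least three experiments.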

A further series relates to UoC-B1. Description: Antiproliferative activity against human UOCB1 cells assessed as reduction in cell viability at 0.1 to 250 uM by CellTiter-Glo assay. The series is classed as functional, cell-based. The essentials:
as §2

Series [6] has as its system KOPN-8. Kind of series: Induction of apoptosis in human KOPN8 cells assessed as decrease in caspase 3/7 level after 3 to 24 hrs by Western blot analysis. In kind it is functional, cell-based. The essentials: as §3
Series [7] has as its system KOPN-8. Kind of series: Induction of mitochondrial membrane potential loss in human KOPN8 cells at 30 uM by TMRM staining based flow cytometric analysis. The series is classed as functional, cell-based. The conditions noted are these: TDE = time-dependent effect. The procedure, abridged: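 TMRM flow cytometry. KOPN-8 (4 × 10^4 or 5 × 10^5 per well) or MCF-7 (2 × 10^4 or 2 × 10^5 per well) were seeded 24 h, then treated 24–48 h. FCCP 10 μM was added 10 min before staining as positive control. Cells were stained with TMRM 100 nM for 0.5 h, then PBS-washed, resuspended in PBS with 1% FBS and analysed by flow cytometry; DAPI flagged compromised cells.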
For orientation: A flow cytometer gives signals particle by particle.

The test system of the next series is Raji. Description: Antiproliferative activity against human Raji cells assessed as reduction in cell viability at 0.1 to 250 uM by CellTiter-Glo assay. The series is classed as functional, cell-based. The essentials:
as §2

Another series deals with SEM cells. Description: Antiproliferative activity against human SEM cells assessed as reduction in cell viability at 0.1 to 250 uM by CellTiter-Glo assay. The series is classed as functional, cell-based. The procedure, abridged:
as §2

A further series has as its system HepG2. Description: Antiproliferative activity against human HepG2 cells assessed as reduction in cell viability at 0.1 to 250 uM by CellTiter-Glo assay. The series is classed as functional, cell-based. The procedure, abridged: as §2
The subject of series [8] is U2OS. Description: Induction of ROS generation in human U2OS cells at 30 uM incubated for 1 hr by CellROX green reagent based fluorescence assay. In kind it is functional, cell-based. The essentials:
as §1

Series [9] concerns MCF7. Description: Induction of ROS generation in human MCF7 cells at 30 uM incubated for 1 hr in presence of NAC by CellROX green reagent based fluorescence assay. In kind it is functional, cell-based. The essentials:
as §1

Series [10] is described as follows: Stability in CH3CN assessed as micheal adduct formation by measuring intact compound incubated for 16 hrs in presence of NAC by LC-MS analysis. The series is classed as physicochemical.
Series [11] has as its system KOPN-8. Kind of series: Induction of apoptosis in human KOPN8 cells assessed as increase in caspase 3/7 activity incubated for 24 hrs by caspase3/7 reagent based ApoTox-Glo triplex assay. The series is classed as functional, cell-based. The procedure, abridged:
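ApoTox-Glo Triplex assay in KOPN-8 or U2OS cells. Cells were incubated 12 h at 37 °C, then treated 24 h across 100–0.15 μM. Viability (GF-AFC, 400Ex/505Em) and cytotoxicity (bis-AAF-R110, 485Ex/520Em) were read after 30 min at 37 °C. Caspase-Glo 3/7 luminescence was then read after 0.5 h at room temperature. Values are mean ± SEM of three independent experiments.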

Series [12] deals with KOPN-8. Kind of series: Induction of apoptosis in human KOPN8 cells assessed as decrease in viable cells at 10 uM after 24 hrs by Annexin V-FITC and propidium iodide staining based flow cytometry. The series is classed as functional, cell-based. The essentials:
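KOPN-8 cells were plated at 1.00 × 10^6 per plate and held 12 h at 37 °C, then treated 24 h; positive control 2 μM staurosporine, vehicle DMSO. Cells were stained with Annexin V-FITC and PI and analysed by flow cytometry (FACSCalibur). Profiles are representative of three independent biological replicates.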

Series [13] can be described thus: Stability in DMSO assessed as micheal adduct formation by measuring intact compound incubated for 16 hrs in presence of NAC by LC-MS analysis. In kind it is physicochemical.
Series [14] is described as follows: Stability in DMSO assessed as micheal adduct formation by measuring intact compound incubated for 16 hrs in presence of glutathione by LC-MS analysis. In kind it is physicochemical.
Series [15] has as its system B-ALL. Description: Antiproliferative activity against mouse B-ALL cells expressing wild type BCR-ABL assessed as reduction in cell viability at 1 to 10 uM by CellTiter-Glo assay. The series is classed as functional, cell-based. The procedure, abridged: as §2
Series [16] has as its system B-ALL. Kind of series: Cytotoxicity against BCR-ABL p185- positive mouse B-ALL cells overexpressing human BCL-xL assessed as inhibition of cell viability after 24 hrs by AnnexinV-FITC/propidium iodide staining based flow cytometric analysis. In kind it is functional.
The nature of series [17]: Stability in DMSO assessed as micheal adduct formation by measuring intact compound incubated for 16 hrs in presence of NAC by NMR analysis. In kind it is physicochemical.

Consider `CC1=C2CC(C)(C)/C=C/C(=O)/C(C)=C\C3=C[C@H](C)C[C@]3(O2)C1=O` [JATROPHONE], for which the outcome in the series with U2OS [1] and in the series with MCF7 [9] was inactive. In addition, the inhibition entry in the series with B-ALL [2], in the series with UoC-B1, with Raji, with SEM cells and in the series on HepG2 was “Active” in each case. In addition, the Activity entry in the series on MCF7 [3] is “Dose-dependent effect”; in the series with KOPN-8 [6], “Dose-dependent effect”; in the series on KOPN-8 [7], “Tde”. Besides, the outcome with MCF7 [4], with U2OS [5] and in the series with U2OS [8] was Active.
Usually IC50 stands for the concentration needed to halve the response being measured. Turning to `CC(=O)O[C@H]1/C2=C/[C@@H](C)C(=O)C[C@H]3[C@@H](/C=C(\C)C(=O)[C@H]2C[C@H]1C)C3(C)C`, the Stability entry in series [10], in [13], in series [14] and in series [17] was “Stable” each time. Besides, the outcome with U2OS [1] and in the series on MCF7 [9] was inactive. Moreover, the Activity result is “Dose-dependent effect” in the series with KOPN-8 [11], “Dose-dependent effect” in the series with MCF7 [3], “Dose-dependent effect” in the series on KOPN-8 [6] and “Tde” with KOPN-8 [7]. Further, the result with KOPN-8 [12], in the series on MCF7 [4], in the series with U2OS [5] and in the series on U2OS [8] was Active. The inhibition entry in the series on B-ALL [15] was “Active”. Further, the half-maximal inhibitory concentration (IC50) in the series with B-ALL [16] was found to be 23.8 µM.
